pEC50: −log10 of the molar value. Converted amounts (≈) assume the structure as drawn. The source made the active and inactive calls. The calls are words filed in the database; no cut-off is given here.
What was measured:
DPP8/9 = DPP8/9 (Homo sapiens, UniProt Q6V1X1+Q86TI2); experiment: Inhibition of recombinant human DPP8/9 expressed in Rosetta cells at 10 uM using Gly-Pro-p-nitroanilide as substrate incubated for 1 hr relative to control; settings: probe Gly-Pro-p-nitroanilide
[1] = target: T1, Glucose-dependent insulinotropic receptor (Homo sapiens) (UniProt Q8TDV5); experiment: Agonist activity at CREB-LBD and Gal4-DBD fused recombinant human GPR119 expressed in HEK293 cells at 1 uM by firefly luciferase assay relative to AR231453; format: functional, cell-based; settings: filed as agonist
T1 sequence (whole entry): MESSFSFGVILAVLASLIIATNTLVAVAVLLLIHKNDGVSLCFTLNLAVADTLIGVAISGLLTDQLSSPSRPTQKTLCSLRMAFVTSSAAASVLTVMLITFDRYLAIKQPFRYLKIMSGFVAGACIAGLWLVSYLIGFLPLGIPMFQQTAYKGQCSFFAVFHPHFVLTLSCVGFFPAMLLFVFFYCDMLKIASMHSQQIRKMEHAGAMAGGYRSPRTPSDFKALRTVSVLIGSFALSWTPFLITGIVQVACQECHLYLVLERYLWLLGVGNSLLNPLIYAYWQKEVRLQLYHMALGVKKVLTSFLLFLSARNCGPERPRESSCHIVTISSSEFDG
Outline: (§1)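 HEK293 cells transiently transfected with human GPR119, a Gal4-DBD/CREB-LBD fusion and a Gal4 UAS-driven luciferase reporter, then treated with compound (DMSO vehicle). Firefly luciferase luminescence read. Activation fold = compound/vehicle, expressed as percent of the AR231453 activation fold. EC50 obtained by curve fitting.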

[2] = target: T2, Glucose-dependent insulinotropic receptor (Homo sapiens, UniProt Q8TDV5); experiment: Agonist activity at CREB-LBD and Gal4-DBD fused recombinant human GPR119 expressed in HEK293 cells by firefly luciferase assay; format: functional, cell-based; outline: as §1
T2 sequence (Q8TDV5 whole entry): T1 sequence (whole entry)

Mus musculus = experiment: Antidiabetic activity in ICR mouse assessed as reduction in blood glucose level at 30 mg/kg, po administered as single dose followed by oral glucose challenge measured after 30 mins by glucose oxidase method; format: functional, organism-based
Outline: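 Overnight-fasted ICR mice given compound by oral gavage (vehicle distilled water) before a 2 g/kg oral glucose load. Tail-tip blood taken at 0, 30, 60 and 120 min; glucose measured by the glucose oxidase method. n = 10 per group, mean ± SEM.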

[3] = Metabolic stability in ICR/CD-1 mouse hepatocytes assessed as parent compound remaining incubated for 30 mins by LC-MS/MS analysis; format: ADME, cell-based, Hepatocyte; settings: read-out: Stabilty
Outline: (§2)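 Hepatocytes from male ICR/CD-1 mice, male Sprague-Dawley rats, or mixed human donors. Parent compound measured after 30 min incubation and normalised to the time-zero concentration.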

[4] = Metabolic stability in Sprague-Dawley rat hepatocytes assessed as parent compound remaining incubated for 30 mins by LC-MS/MS analysis; format: ADME, cell-based, Hepatocyte; settings: read-out: Stabilty; outline: as §2
[5] = Metabolic stability in human hepatocytes assessed as parent compound remaining incubated for 30 mins by LC-MS/MS analysis; format: ADME, cell-based, Hepatocyte; settings: read-out: Stabilty; outline: as §2
Vero = experiment: Cytotoxicity against African green monkey Vero cells incubated for 48 hrs by MTT assay; settings: Chlorocebus sabaeus

Structure (SMILES)	inhibition at 1 h, 10 µM (DPP8/9) [%]	Activity [1] [%]	pEC50 [2]	Activity (Mus musculus)	remaining at 0.5 h [3] [%]	remaining at 0.5 h [4] [%]	remaining at 0.5 h [5] [%]	IC50 (Vero) [µg/mL]
CC#CCn1c(N2CCC[C@@H](N)C2)nc2c1c(=O)n(CCCN1CCC(c3ncc(-c4ccccc4)o3)CC1)c(=O)n2C	3.3	80	6.08					
CC#CCn1c(N2CCC[C@@H](N)C2)nc2c1c(=O)n(CCCN1CCN(c3nc(-c4ccccc4)no3)CC1)c(=O)n2C		58		Active				
CC#CCn1c(N2CCC[C@@H](N)C2)nc2c1c(=O)n(CCCN1CCN(c3ncc(OC)cn3)CC1)c(=O)n2C		79	5.65					
CC#CCn1c(N2CCC[C@@H](N)C2)nc2c1c(=O)n(CCCN1CCN(c3ncc(CCC)cn3)CC1)c(=O)n2C		84	5.73					
CC#CCn1c(N2CCC[C@@H](N)C2)nc2c1c(=O)n(CCCN1CCN(c3nc(-c4ccccc4)ns3)CC1)c(=O)n2C	1.6	81	5.71					
CC#CCn1c(N2CCC[C@@H](N)C2)nc2c1c(=O)n(CCCN1CCN(c3noc(-c4ccccc4)n3)CC1)c(=O)n2C		89	5.84		24.2	25	82	8.7 (≈ 14.8 µM)
CC#CCn1c(N2CCC[C@@H](N)C2)nc2c1c(=O)n(CCCN1CCN(c3ncc(C(F)(F)F)cn3)CC1)c(=O)n2C		90	5.40					
CC#CCn1c(N2CCC[C@@H](N)C2)nc2c1c(=O)n(CCCN1CCN(c3ncc(CC)cn3)CC1)c(=O)n2C		85	5.40					
CC#CCn1c(N2CCC[C@@H](N)C2)nc2c1c(=O)n(CCCN1CCN(c3cc(C)nn3-c3ccccc3)CC1)c(=O)n2C	15.4	42						
CC#CCn1c(N2CCC[C@@H](N)C2)nc2c1c(=O)n(CCCN1CCC(c3cc(-c4ccccc4)on3)CC1)c(=O)n2C	3.3	49						
CC#CCn1c(N2CCC[C@@H](N)C2)nc2c1c(=O)n(CCCN1CCC(c3nc(-c4ccccc4)c[nH]3)CC1)c(=O)n2C	5.1	65	6.22		69.4	21.7	84	35.2 (≈ 60.3 µM)
CC#CCn1c(N2CCC[C@@H](N)C2)nc2c1c(=O)n(CCCN1CCC(c3nc(-c4ccccc4)cs3)CC1)c(=O)n2C	2.2	83	5.50					
